Experimental data from ChEMBL document CHEMBL1122206, “Use of adenine nucleotide derivatives to assess the potential of exo-active-site-directed reagents as species- or isozyme-specific enzyme inactivators. 5. Interactions of adenosine 5'-triphosphate derivatives with rat pyruvate kinases, Escherichia coli thymidine kinase, and yeast and rat …” (1982).
“And” between values parts separate entries of the source, which are not always exact repeats. Equal values may be shown once.

Tests used:
[1] = target: T1, Hexokinase-1 (Rattus norvegicus) (UniProt P05708); test: Time dependent inhibition of Hexokinase type I activity after 6 h, at 22 degrees celsius, at 5 mM compound
T1 sequence (whole entry): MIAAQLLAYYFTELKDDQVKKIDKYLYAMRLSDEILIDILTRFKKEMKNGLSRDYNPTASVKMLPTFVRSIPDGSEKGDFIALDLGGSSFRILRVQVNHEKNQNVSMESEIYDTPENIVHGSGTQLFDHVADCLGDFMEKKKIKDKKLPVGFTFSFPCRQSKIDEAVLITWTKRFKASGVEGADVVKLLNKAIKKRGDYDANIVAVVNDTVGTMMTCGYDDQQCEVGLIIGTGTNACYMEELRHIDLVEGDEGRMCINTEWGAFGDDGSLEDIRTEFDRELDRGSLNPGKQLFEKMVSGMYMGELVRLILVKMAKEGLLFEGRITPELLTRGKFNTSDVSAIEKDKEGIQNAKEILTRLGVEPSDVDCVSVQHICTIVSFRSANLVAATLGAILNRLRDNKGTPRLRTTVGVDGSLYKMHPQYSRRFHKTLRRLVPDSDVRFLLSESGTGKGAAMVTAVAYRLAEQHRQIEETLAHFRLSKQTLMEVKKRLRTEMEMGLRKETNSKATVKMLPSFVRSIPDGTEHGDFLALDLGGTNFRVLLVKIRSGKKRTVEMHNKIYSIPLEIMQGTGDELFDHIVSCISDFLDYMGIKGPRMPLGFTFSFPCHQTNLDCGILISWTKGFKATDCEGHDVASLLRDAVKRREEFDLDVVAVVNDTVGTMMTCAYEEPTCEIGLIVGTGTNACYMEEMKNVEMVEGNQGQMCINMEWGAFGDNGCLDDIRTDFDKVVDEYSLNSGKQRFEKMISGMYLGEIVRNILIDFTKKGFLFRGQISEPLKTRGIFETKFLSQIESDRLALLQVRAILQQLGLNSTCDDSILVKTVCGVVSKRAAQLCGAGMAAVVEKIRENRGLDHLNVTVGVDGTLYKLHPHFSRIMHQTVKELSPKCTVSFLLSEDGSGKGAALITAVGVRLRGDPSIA

[2] = target: Thymidine kinase (Escherichia coli) (UniProt P23331); test: Compound was tested for the initial inhibition of thymidine kinase by 1.4 mM compound in the presence of 5.7 mM ATP in Escherichia coli
[3] = (§1) Extent of inactivation caused by the compound was reported.
[4] = Compound was tested for the affinity relative to the normal substrate. Affinity is expressed as KM (ATP or ADP)/ Ki of inhibitor.
[5] = target: Thymidine kinase (Escherichia coli) (UniProt P23331); test: Compound was tested for the lose of thymidine kinase activity after 6 hr, at 0 degrees celsius, with 10 mM ATP derivative. values were expressed in percent
[6] = target: T2, Hexokinase-3 (Rattus norvegicus) (UniProt P27926); test: Time dependent inhibition of Hexokinase type III activity after 6 h, at 22 degrees celsius, at 5 mM
T2 sequence (whole entry): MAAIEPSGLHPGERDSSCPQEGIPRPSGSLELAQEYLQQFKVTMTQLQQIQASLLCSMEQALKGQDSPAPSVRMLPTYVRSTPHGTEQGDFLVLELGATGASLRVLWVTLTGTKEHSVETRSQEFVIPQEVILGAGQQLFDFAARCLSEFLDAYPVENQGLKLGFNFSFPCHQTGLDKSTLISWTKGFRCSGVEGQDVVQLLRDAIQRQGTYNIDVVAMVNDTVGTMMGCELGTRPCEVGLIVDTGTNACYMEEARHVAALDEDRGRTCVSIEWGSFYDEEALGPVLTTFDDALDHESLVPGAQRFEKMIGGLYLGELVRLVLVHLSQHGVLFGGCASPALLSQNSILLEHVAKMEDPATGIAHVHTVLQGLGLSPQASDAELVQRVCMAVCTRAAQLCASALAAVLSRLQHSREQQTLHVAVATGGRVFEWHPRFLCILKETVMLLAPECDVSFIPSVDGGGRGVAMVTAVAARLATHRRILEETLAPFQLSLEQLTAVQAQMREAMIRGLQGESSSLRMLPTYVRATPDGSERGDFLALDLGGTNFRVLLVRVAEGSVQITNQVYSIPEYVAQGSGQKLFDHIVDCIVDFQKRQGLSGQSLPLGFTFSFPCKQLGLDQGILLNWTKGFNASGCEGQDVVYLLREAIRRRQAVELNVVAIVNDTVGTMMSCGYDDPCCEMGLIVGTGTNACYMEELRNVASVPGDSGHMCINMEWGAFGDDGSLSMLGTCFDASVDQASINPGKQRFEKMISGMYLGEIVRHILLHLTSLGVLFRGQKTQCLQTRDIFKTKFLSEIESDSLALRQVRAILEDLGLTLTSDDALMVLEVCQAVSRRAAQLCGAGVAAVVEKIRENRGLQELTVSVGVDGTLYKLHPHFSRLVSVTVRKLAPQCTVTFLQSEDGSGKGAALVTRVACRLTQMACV

[7] = target: T3, Hexokinase-2 (Rattus norvegicus) (UniProt P27881); test: Time dependent inhibition of hexokinase 2 activity after 6 h, at 5 mM compound
T3 sequence (whole entry): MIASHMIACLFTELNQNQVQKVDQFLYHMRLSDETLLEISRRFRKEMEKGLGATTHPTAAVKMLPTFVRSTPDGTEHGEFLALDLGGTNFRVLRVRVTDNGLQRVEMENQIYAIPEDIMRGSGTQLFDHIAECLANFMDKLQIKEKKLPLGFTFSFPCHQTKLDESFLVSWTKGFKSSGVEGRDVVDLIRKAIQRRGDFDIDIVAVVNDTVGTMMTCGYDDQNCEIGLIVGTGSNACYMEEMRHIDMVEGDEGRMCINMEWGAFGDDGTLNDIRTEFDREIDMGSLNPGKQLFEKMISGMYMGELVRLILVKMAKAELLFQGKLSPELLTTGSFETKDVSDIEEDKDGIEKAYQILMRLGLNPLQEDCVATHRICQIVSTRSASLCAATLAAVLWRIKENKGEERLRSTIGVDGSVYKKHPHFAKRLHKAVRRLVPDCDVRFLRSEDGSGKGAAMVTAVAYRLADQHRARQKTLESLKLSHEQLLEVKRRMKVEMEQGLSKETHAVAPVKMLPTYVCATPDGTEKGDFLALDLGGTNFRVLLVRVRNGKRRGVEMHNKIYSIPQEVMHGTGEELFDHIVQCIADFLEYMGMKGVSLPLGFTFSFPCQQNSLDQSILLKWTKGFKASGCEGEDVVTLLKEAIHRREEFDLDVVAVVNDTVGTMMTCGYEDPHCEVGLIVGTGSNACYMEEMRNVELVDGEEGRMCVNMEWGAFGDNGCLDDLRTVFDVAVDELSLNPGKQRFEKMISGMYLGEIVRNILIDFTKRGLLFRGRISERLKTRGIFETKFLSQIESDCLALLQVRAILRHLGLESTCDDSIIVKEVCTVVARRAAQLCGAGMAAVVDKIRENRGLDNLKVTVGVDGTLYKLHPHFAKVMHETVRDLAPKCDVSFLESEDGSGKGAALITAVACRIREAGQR

[8] = Tested for the velocity of 2.8 mM compound relative to that of 2.8 mM MgATP in the assay
In short: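 E. coli TK substrate test. 0.5 h after adding inhibitor, the mixture was diluted to 2.8 mM derivative in thymidine assay medium without ATP and with 1.42 mM MnCl2. Incubated 15 min at 37 °C, in the linear range. [14C]TMP formed was compared with that from 2.8 mM ATP under the same conditions.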

Saccharomyces cerevisiae [9] = test: Substrate activity against yeast hexokinase as 1:1 Mg complexes at 5.0 mM
In short: (§2)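 Hexokinase activity read at 22 °C as A340 change, coupled to glucose-6-phosphate dehydrogenase, in 0.05 M Tris-HCl pH 7.6 with 6.6 mM MgCl2, 10 mM α-D-glucose and 0.93 mM NADP. Donor was 5.0 mM MgATP derivative (1:1 Mg complex) in place of ATP. Yeast HK was isoelectric-focused. Rat HK I and III came from electrofocused liver extract, HK II from dialysed muscle extract.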

Rattus norvegicus = species on record: Rattus norvegicus; test: Compound was tested for the affinity to Rat pyruvate kinase relative to the normal substrate. Affinity is expressed as KM (ATP or ADP)/ Ki of inhibitor.; type: functional
[10] = as §1; type: functional
[11] = target: T3, Hexokinase-2 (Rattus norvegicus); test: Substrate activity against Rat hexokinase II as 1:1 Mg complex at 5.0 mM
In short: as §2

[12] = target: T2, Hexokinase-3 (Rattus norvegicus); test: Substrate activity for rat hexokinase III as 1:1 Mg complex at 5.0 mM
In short: as §2

Saccharomyces cerevisiae [13] = test: Time dependent inhibition of hexokinase activity after 6 hr, at 22 degrees celsius, with 5 mM ATP derivative in yeast.
[14] = target: T1, Hexokinase-1 (Rattus norvegicus); test: Substrate activity for rat hexokinase I as 1:1 Mg complex at 5.0 mM
In short: as §2

[15] = Substrate concentration for half maximal velocity was reported for rat hexokinase II
In short: (§3)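 Coupled glucose-6-phosphate dehydrogenase/NADP assay: A340 rate at 22 °C in 0.05 M Tris-HCl pH 7.6 with 6.6 mM MgCl2, 10 mM α-D-glucose and 0.93 mM NADP, nucleotide varied. KM was taken from linear double-reciprocal plots. Rat HK I and III came from electrofocused, dialysed liver extract, HK II from dialysed muscle extract, and yeast HK was isoelectric-focused.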

[16] = Compound was tested for substrate constants with yeast hexokinase. Maximal velocity Vmax was reported
In short: (§4)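 Hexokinase KM and Vmax taken from linear double-reciprocal plots of initial velocity vs. nucleotide level. Assays at 22 °C, coupled to glucose-6-phosphate dehydrogenase (A340), in 0.05 M Tris-HCl pH 7.6 with 6.6 mM MgCl2, 10 mM glucose and 0.93 mM NADP. Yeast HK was isoelectric-focused. Rat HK I and III came from liver, HK II from muscle (male Sprague-Dawley).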

[17] = Substrate concentration for half maximal velocity was reported for rat hexokinase III
In short: as §3

[18] = Compound was tested for substrate constants with rat hexokinase. Maximal velocity Vmax was reported
In short: as §4

[19] = Substrate concentration for half maximal velocity was reported for yeast hexokinase
In short: as §3

[20] = Substrate concentration for half maximal velocity was reported for rat hexokinase I
In short: as §3

Chain of Thymidine kinase (Escherichia coli) (P23331 whole entry, looked up): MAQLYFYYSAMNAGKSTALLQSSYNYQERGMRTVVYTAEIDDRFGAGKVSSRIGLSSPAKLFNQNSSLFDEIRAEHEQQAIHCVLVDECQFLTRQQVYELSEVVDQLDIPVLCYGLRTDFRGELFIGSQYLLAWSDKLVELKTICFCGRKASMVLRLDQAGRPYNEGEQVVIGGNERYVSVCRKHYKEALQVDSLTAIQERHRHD

## CN(CCCCN(C)c1ncnc2c1ncn2[C@@H]1O[C@H](COP(=O)(O)OP(=O)(O)OP(=O)(O)O)[C@@H](O)[C@H]1O)C(=O)CCCCCNC(=O)CI
[1]
  inhibition: 0%
[2]
  inhibition: 11%
[3]
  Relative inactivation: > 80
[4]
  Relative affinity: 0.56
[5]
  inhibition: 53%
[6]
  inhibition: 0%
[7]
  inhibition: 0%
[8]
  Velocity: > 13%

## O=C(CI)NCCCCCCCCNc1ncnc2c1ncn2[C@@H]1O[C@H](COP(=O)(O)OP(=O)(O)OP(=O)(O)O)[C@@H](O)[C@H]1O
[1]
  inhibition: 35%
Saccharomyces cerevisiae [9]
  Relative velocity: 1.82
Rattus norvegicus
  Relative affinity: 0.011
[10]
  Inactivation: > 90%
[11]
  Relative velocity: 1.26
[2]
  inhibition: 19%
[12]
  Relative velocity: 2.81
Saccharomyces cerevisiae [13]
  inhibition: 30%
[5]
  inhibition: 0%
[14]
  Relative velocity: 1.79
[6]
  inhibition: 47%
[7]
  inhibition: 41%

## CN(CCCN(C)C(=O)CCCCNc1ncnc2c1ncn2[C@@H]1O[C@H](COP(=O)(O)OP(=O)(O)OP(=O)(O)O)[C@@H](O)[C@H]1O)C(=O)CCCCNC(=O)OCc1ccccc1
[15]
  Km: 270 µM
[16]
  Vmax: 75%
[17]
  Km: 100 µM
[18]
  Vmax: 45% and 35% and 23%
[19]
  Km: 320 µM
[20]
  Km: 180 µM
